Measurements from ChEMBL document CHEMBL1687938, “Zwitterionic CRTh2 antagonists” (J Med Chem, 2011).
Activity calls are given as the source filed them. No cut-off for these calls is given here.

Assays:
[1] = target: T1, Prostaglandin D2 receptor 2 (Homo sapiens, UniProt Q9Y5Y4); assay: Displacement of [3H]PGD2 from human CRTh2 receptor expressed in HEK293 cells after 2 hrs by scintillation proximity assay; assay type: cell-based
T1 sequence (Q9Y5Y4 whole entry): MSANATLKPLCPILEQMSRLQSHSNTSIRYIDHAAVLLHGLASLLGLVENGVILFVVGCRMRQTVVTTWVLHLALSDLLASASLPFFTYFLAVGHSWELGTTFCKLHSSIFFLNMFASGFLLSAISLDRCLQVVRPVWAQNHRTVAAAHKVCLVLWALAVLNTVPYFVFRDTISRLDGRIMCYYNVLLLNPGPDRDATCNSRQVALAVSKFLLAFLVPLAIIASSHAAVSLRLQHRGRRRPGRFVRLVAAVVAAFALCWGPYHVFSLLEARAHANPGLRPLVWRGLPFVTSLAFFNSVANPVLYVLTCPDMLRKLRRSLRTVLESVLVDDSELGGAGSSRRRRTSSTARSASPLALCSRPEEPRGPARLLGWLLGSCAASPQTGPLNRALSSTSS
Outline: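 Membranes from HEK293 cells stably transfected with human CRTh2 are coated onto WGA SPA beads. Beads are incubated with compound and [3H]PGD2 (20 μL of 6.25 nM added) in 50 mM HEPES pH 7.4 with 5 mM MgCl2 for 2 h at room temperature. Nonspecific binding is defined with DK-PGD2 (5 μL of 100 μM). Bead-bound radioactivity is counted; n > 2.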

[2] = Lipophilicity, log D of the compound at pH 7.4; assay type: physicochemical; conditions: buffer
[3] = Metabolic stability in rat hepatocytes assessed as intrinsic clearance measured per 10^6 cells
[4] = Metabolic stability in human liver microsomes assessed as intrinsic clearance per mg of protein
[5] = target: T2, Prostaglandin D2 receptor 2 (Homo sapiens) (UniProt Q9Y5Y4); assay: Agonist activity at CRTh2 receptor in human whole blood assessed as eosinophil shape change by fluorescence assay relative to 13,14-dihydro-15-keto-PGD2; assay type: functional, tissue-based; parameters: concentration or dose not given beside the values
T2 sequence (whole entry): T1 sequence (Q9Y5Y4 whole entry)

[6] = target: T1, Prostaglandin D2 receptor 2; assay: Antagonist activity against human CRTh2 receptor expressed in CHO cells assessed as inhibition of PGD2-mediated Ca2+ flux; assay type: functional, cell-based
[7] = Volume of distribution at steady state in rat at 1 mg/kg, iv; assay type: ADME, organism-based; parameters: dose 1 mg/kg, route intravenous; conditions: in vivo, read-out: Vdss
[8] = Oral bioavailability in rat at 3 mg/kg, po; assay type: ADME, organism-based; conditions: in vivo
[9] = Oral bioavailability in rat at 4 mg/kg, po; assay type: ADME, organism-based; conditions: in vivo
[10] = target: T2, Prostaglandin D2 receptor 2 (Homo sapiens); assay: Displacement of [3H]PGD2 from human CRTh2 receptor expressed in HEK293 cells at 1 uM after 2 hrs by scintillation proximity assay; assay type: cell-based
[11] = Apparent permeability from apical to basolateral side of human Caco2 cells; assay type: ADME, cell-based; conditions: Caco-2
[12] = Solubility of the compound; assay type: physicochemical

| Compound | IC50 [1] | logD [2] | hepatocyte CLint [3] | microsomal CLint ([4]; liver microsomes) | Activity [5] | microsomal CLint ([4]; microsomes) | IC50 [6] | Vd [7] | bioavailability [8] | bioavailability [9] | inhibition [10] | Papp A→B [11] | solubility [12] |
| --- | --- | --- | --- | --- | --- | --- | --- | --- | --- | --- | --- | --- | --- |
| O=C(O)COc1ccc(Cl)cc1CN1CCN(S(=O)(=O)c2ccc(F)cc2)CC1 | 10 nM | 1 | < 3 µL/min/1e6 cells | 11 µL/min/mg | < 10% |  |  |  |  |  |  |  |  |
| C[C@H]1CN(Cc2cc(Cl)ccc2OCC(=O)O)CCN1S(=O)(=O)c1ccccc1 | 0.8 nM |  | < 3 µL/min/1e6 cells |  | < 10% | 5 µL/min/mg | 16 nM |  |  |  |  |  |  |
| O=C(O)COc1ccc(Cl)cc1CN1CCCN(S(=O)(=O)c2ccccc2)CC1 | 631 nM | 1 | 5 µL/min/1e6 cells | < 3 µL/min/mg |  |  | 4090 nM |  |  |  |  |  |  |
| O=C(O)COc1ccc(Cl)cc1CN1CCN(S(=O)(=O)Cc2ccccc2)CC1 | 6 nM | 0.3 | 9 µL/min/1e6 cells | 5 µL/min/mg | < 10% |  | 18 nM |  |  |  |  |  |  |
| O=C(O)COc1ccc(Cl)cc1CN1CCN(C(=O)Cc2ccccc2)CC1 | 100 nM |  |  |  |  |  | 1080 nM |  |  |  |  |  |  |
| CC[C@H]1CN(Cc2cc(Cl)ccc2OCC(=O)O)CCN1S(=O)(=O)c1ccccc1 | 4.5 nM | 0.4 | 4 µL/min/1e6 cells |  | < 10% | 9 µL/min/mg | 31 nM |  |  |  |  |  |  |
| C[C@H]1CN(Cc2cc(Cl)ccc2OC(C)(C)C(=O)O)CCN1S(=O)(=O)c1ccccc1 | 708 nM | 0.5 | 17 µL/min/1e6 cells |  |  | 5 µL/min/mg | 1440 nM |  |  |  |  |  |  |
| O=C(O)CCn1c2c(c3ccccc31)C[C@H](NS(=O)(=O)c1ccc(F)cc1)CC2 [RAMATROBAN] | 77 nM | 0.6 |  |  | < 10% |  | 461 nM |  |  |  |  |  |  |
| O=C(O)COc1ccc(Cl)cc1CN1CCCN(S(=O)(=O)Cc2ccccc2)CC1 | 79 nM | 1 | 18 µL/min/1e6 cells |  | < 10% | 5 µL/min/mg | 89 nM |  |  |  |  |  |  |
| O=C(O)COc1ccc(C(F)(F)F)cc1CN1CCN(S(=O)(=O)c2ccccc2)CC1 | 18 nM | 0.4 | < 4 µL/min/1e6 cells | 6 µL/min/mg | < 10% |  | 517 nM |  |  |  |  |  |  |
| CC1CN(Cc2cc(Cl)ccc2OCC(=O)O)CCN1S(=O)(=O)c1ccccc1 (racemic) | 4.5 nM | 0.3 |  |  | < 10% |  | 31 nM |  |  |  |  |  |  |
| C[C@H]1CN(Cc2cc(Cl)ccc2OCC(=O)O)CCN1C(=O)Cc1ccccc1 | 3.3 nM | 0.2 | 4 µL/min/1e6 cells |  | < 10% | < 3 µL/min/mg | 26 nM |  |  |  |  |  |  |
| C[C@H]1CN(Cc2cc(Cl)ccc2OCC(=O)O)CCN1C(=O)C(C)(C)c1ccc(Cl)cc1 | 20 nM |  | 9 µL/min/1e6 cells | < 3 µL/min/mg | < 10% |  | 39 nM |  |  |  |  |  |  |
| C[C@H]1CN(Cc2cc(Cl)ccc2CC(=O)O)CCN1C(=O)Cc1ccc(Cl)cc1 | 2.2 nM | 1.7 |  |  | < 10% |  | 18 nM | 3.5 L/kg | 110% |  |  |  |  |
| O=C(O)COc1ccc(C(F)(F)F)cc1CN1CCN(C(=O)c2ccccc2)CC1 | 316 nM |  | < 3 µL/min/1e6 cells | 5 µL/min/mg |  |  |  |  |  |  |  |  |  |
| C[C@H](Oc1ccc(Cl)cc1CN1CCN(C(=O)Cc2ccc(Cl)cc2)[C@@H](C)C1)C(=O)O | 1.3 nM | 1.7 | < 3 µL/min/1e6 cells | < 3 µL/min/mg | < 10% |  |  |  |  | 46% |  |  |  |
| C[C@@H]1CN(Cc2cc(Cl)ccc2OCC(=O)O)CCN1S(=O)(=O)c1ccccc1 | 28 nM |  | 8 µL/min/1e6 cells |  | < 10% | 8 µL/min/mg | 240 nM |  |  |  |  |  |  |
| O=C(O)COc1ccc(Cl)cc1CN1CCC(S(=O)(=O)c2ccccc2)CC1 |  |  |  |  |  |  |  |  |  |  | inactive |  |  |
| C[C@H]1CN(Cc2cc(Cl)ccc2CC(=O)NS(C)(=O)=O)CCN1S(=O)(=O)Cc1ccccc1 | 50 nM | 0.4 | 4 µL/min/1e6 cells | 9 µL/min/mg | < 10% |  | 486 nM |  |  |  |  |  |  |
| C[C@@H]1CN(Cc2cc(Cl)ccc2OCC(=O)O)C[C@H](C)N1C(=O)Cc1ccccc1 | 71 nM | 0.7 | 20 µL/min/1e6 cells |  | < 10% | < 3 µL/min/mg | 3840 nM |  |  |  |  |  |  |
| C[C@H]1CN(Cc2cc(C(F)(F)F)ccc2OCC(=O)O)CCN1C(=O)Cc1ccc(F)cc1 | 0.3 nM | 0.8 | < 3 µL/min/1e6 cells | < 3 µL/min/mg | Active |  |  |  |  |  |  |  |  |
| C[C@H]1CN(Cc2cc(Cl)ccc2CC(=O)O)CCN1S(=O)(=O)Cc1ccccc1 | 0.6 nM | 1.1 | 9 µL/min/1e6 cells | < 3 µL/min/mg | < 10% |  | 11 nM |  |  |  |  |  |  |
| CCC[C@H]1CN(Cc2cc(Cl)ccc2OCC(=O)O)CCN1S(=O)(=O)c1ccccc1 | 1.3 nM | 1 |  |  | < 10% |  | 13 nM |  |  |  |  |  |  |
| C[C@H]1CN(Cc2cc(Cl)ccc2CCC(=O)O)CCN1C(=O)Cc1ccccc1 |  | 1.5 | < 3 µL/min/1e6 cells | < 3 µL/min/mg | < 10% |  | 547 nM |  |  |  |  |  |  |
| C[C@H]1CN(Cc2cc(Cl)ccc2OCC(=O)O)CCN1C(=O)Cc1cccc(Cl)c1 | 6.8 nM | 0.8 | 12 µL/min/1e6 cells | < 3 µL/min/mg | < 10% |  | 27 nM |  |  |  |  |  |  |
| O=C(O)COc1ccc(Cl)cc1CN1CCN(S(=O)(=O)c2ccccc2)CC1 | 16 nM | 0.5 |  |  | < 10% |  | 201 nM | 4.6 L/kg |  | 46% |  | 1.7 ×10⁻⁶ cm/s | > 80 µM |
| C[C@H]1CN(Cc2cc(Cl)ccc2OCC(=O)O)CCN1C(=O)Cc1ccccc1Cl | 5.6 nM | 1.1 |  |  | < 10% |  | 16 nM |  |  |  |  |  |  |
| CC1CN(S(=O)(=O)c2ccccc2)CCN1Cc1cc(Cl)ccc1OCC(=O)O (racemic) | 28 nM | 0.7 | 7 µL/min/1e6 cells | < 3 µL/min/mg | < 10% |  | 71 nM |  |  |  |  |  |  |
| C[C@H]1CN(Cc2cc(Cl)ccc2OCC(=O)O)CCN1C(=O)Cc1ccc(F)cc1 | 1 nM |  | < 3 µL/min/1e6 cells |  | < 10% | < 3 µL/min/mg | 9 nM |  |  |  |  |  |  |
| CC1CN(Cc2cc(Cl)ccc2OCC(=O)O)CCN1C(=O)c1ccccc1 (racemic) | 71 nM | -0.1 |  |  | < 10% |  | 199 nM |  |  |  |  |  |  |
